Laboratory results from ChEMBL document CHEMBL4364256, “Design, synthesis and biological evaluation of antimicrobial diarylimine and -amine compounds targeting the interaction between the bacterial NusB and NusE proteins” (Eur J Med Chem, 2019).
≈ marks a conversion by molar mass, not a printed value.

Key:
Staphylococcus aureus [1] = assay: Antimicrobial activity against Staphylococcus aureus HA W231 ST45 incubated for 20 hrs by microdilution method; assay type: functional; conditions: HA W231 ST45, 20 h
Summary of the method: (§1)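 MIC determined by microdilution following Clinical & Laboratory Standards Institute (CLSI) guidelines, read in µg/mL, against a panel of hospital- and community-acquired MRSA strains.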

Streptococcus pneumoniae = assay: Antimicrobial activity against Streptococcus pneumoniae ATCC 49619 incubated for 20 hrs by microdilution method; assay type: functional; conditions: ATCC 49619, 20 h
Summary of the method: (§2)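 Broth microdilution MIC testing done following CLSI guidelines.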

[2] = Therapeutic index, ratio of CC50 for human HaCaT cells to 1/2 times MIC for Staphylococcus aureus ATCC 25923; assay type: toxicity; conditions: read-out: TI
[3] = Therapeutic index, ratio of CC50 for human A549 cells to 1/2 times MIC for Staphylococcus aureus ATCC 25923; assay type: toxicity; conditions: read-out: TI
Staphylococcus aureus [4] = assay: Antimicrobial activity against Staphylococcus aureus ATCC BAA43 incubated for 20 hrs by microdilution method; assay type: functional; conditions: ATCC BAA43, 20 h; summary of the method: as §1
Streptococcus agalactiae = assay: Antimicrobial activity against Streptococcus agalactiae ATCC 12386 incubated for 20 hrs by microdilution method; assay type: functional; conditions: ATCC 12386, 20 h; summary of the method: as §2
Staphylococcus aureus [5] = assay: Antimicrobial activity against Staphylococcus aureus ATCC BAA44 incubated for 20 hrs by microdilution method; assay type: functional; conditions: ATCC BAA44, 20 h; summary of the method: as §1
Staphylococcus aureus [6] = assay: Antimicrobial activity against Staphylococcus aureus USA300/ST8 incubated for 20 hrs by microdilution method; conditions: USA300 ST8, 20 h
Staphylococcus aureus [7] = assay: microbe, parasite or virus in culture; conditions: ATCC 29213, 20 h
Staphylococcus aureus [8] = assay: Antimicrobial activity against CA-methicillin-resistant Staphylococcus aureus W47 ST30 incubated for 20 hrs by microdilution method; assay type: functional; conditions: W47 ST30, 20 h; summary of the method: as §1
Pseudomonas aeruginosa = assay: Antimicrobial activity against Pseudomonas aeruginosa ATCC 27853 incubated for 20 hrs by microdilution method; assay type: functional; conditions: ATCC 27853, 20 h; summary of the method: as §2
Bacillus subtilis = assay: Inhibition of N-terminal LgBiT-fused Bacillus subtilis NusB expressed in Escherichia coli BL21(DE3)pLysS interaction with C- terminal SmBiT-fused Bacillus subtilis NusE expressed in Escherichia coli BL21(DE3)pLysS at 100 uM preincubated for 10 mins followed by NusE addition and measured after 10 mins by nano-glo luciferase assay relative to control
Summary of the method: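 NusB and NusE were mixed 1:1 at 1 µM in PBS, with compound at 100 µM. The read-out was percent inhibition of the NusB-NusE interaction.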

[9] = test system: Staphylococcus epidermidis; assay: Antimicrobial activity against Staphylococcus epidermidis ATCC 12228 incubated for 20 hrs by microdilution method; assay type: functional; conditions: ATCC 12228, 20 h; summary of the method: as §2
Acinetobacter baumannii = assay: Antimicrobial activity against Acinetobacter baumannii ATCC 19606 incubated for 20 hrs by microdilution method; assay type: functional; conditions: ATCC 19606 = CIP 70.34 = JCM 6841, 20 h; summary of the method: as §2
[10] = Cytotoxicity against human HaCaT cells assessed as reduction in cell viability after 48 to 72 hrs by MTT assay; assay type: cell-based
Staphylococcus aureus [11] = assay: Antimicrobial activity against CA-methicillin-resistant Staphylococcus aureus W48 ST217 incubated for 20 hrs by microdilution method; conditions: W48 ST217, 20 h
[12] = microbe, parasite or virus in culture; conditions: Enterobacter cloacae, ATCC 13047, 20 h
Staphylococcus aureus [13] = assay: microbe, parasite or virus in culture; conditions: ATCC 25923, 20 h
Staphylococcus aureus [14] = assay: Antimicrobial activity against CA-methicillin-resistant Staphylococcus aureus W45 ST59 incubated for 20 hrs by microdilution method; conditions: W45 ST59, 20 h
Staphylococcus aureus [15] = assay: Antimicrobial activity against Staphylococcus aureus ST239 incubated for 20 hrs by microdilution method; assay type: functional; conditions: CN79, 20 h; summary of the method: as §1
Streptococcus pyogenes = assay: Antimicrobial activity against Streptococcus pyogenes ATCC 19615 incubated for 20 hrs by microdilution method; assay type: functional; conditions: ATCC 19615, 20 h; summary of the method: as §2
Enterococcus faecium = assay: Antimicrobial activity against Enterococcus faecium ATCC 19433 incubated for 20 hrs by microdilution method; assay type: functional; conditions: ATCC 19433, 20 h; summary of the method: as §2
Staphylococcus aureus [16] = assay: Antimicrobial activity against Staphylococcus aureus ST22 11B086169 incubated for 20 hrs by microdilution method; assay type: functional; conditions: ST22 11B086169, 20 h; summary of the method: as §1
Staphylococcus aureus [17] = assay: Antimicrobial activity against Staphylococcus aureus HA W235 ST5 incubated for 20 hrs by microdilution method; assay type: functional; conditions: HA W235 ST5, 20 h; summary of the method: as §1
[18] = test system: Enterococcus casseliflavus; assay: Antimicrobial activity against Enterococcus casseliflavus ATCC 25788 incubated for 20 hrs by microdilution method; assay type: functional; conditions: ATCC 25788, 20 h; summary of the method: as §2
[19] = Cytotoxicity against human A549 cells assessed as reduction in cell viability after 48 to 72 hrs by MTT assay; assay type: cell-based
Staphylococcus aureus [20] = assay: Antimicrobial activity against CA-methicillin-resistant Staphylococcus aureus W46 ST59 incubated for 20 hrs by microdilution method; conditions: W46 ST59, 20 h
[21] = Antimicrobial activity against Staphylococcus saprophyticus ATCC 15305 incubated for 20 hrs by microdilution method; assay type: functional, Staphylococcus saprophyticus subsp. saprophyticus; conditions: ATCC 15305, 20 h; summary of the method: as §2
Staphylococcus aureus [22] = assay: Antimicrobial activity against CA-methicillin-resistant Staphylococcus aureus W4 ST338 incubated for 20 hrs by microdilution method; assay type: functional; conditions: W4 ST338, 20 h; summary of the method: as §1

SMILES | MIC (Staphylococcus aureus [1]) [µg/mL] | MIC (Streptococcus pneumoniae) [µg/mL] | selectivity ratio [2] | selectivity ratio [3] | MIC (Staphylococcus aureus [4]) [µg/mL] | MIC (Streptococcus agalactiae) [µg/mL] | MIC (Staphylococcus aureus [5]) [µg/mL] | MIC (Staphylococcus aureus [6]) [µg/mL] | MIC (Staphylococcus aureus [7]) [µg/mL] | MIC (Staphylococcus aureus [8]) [µg/mL] | MIC (Pseudomonas aeruginosa) [µg/mL] | inhibition (Bacillus subtilis) [%] | MIC [9] [µg/mL] | MIC (Acinetobacter baumannii) [µg/mL] | CC50 [10] [µM] | MIC (Staphylococcus aureus [11]) [µg/mL] | MIC [12] [µg/mL] | MIC (Staphylococcus aureus [13]) [µg/mL] | MIC (Staphylococcus aureus [14]) [µg/mL] | MIC (Staphylococcus aureus [15]) [µg/mL] | other results
CC(C)(C)c1ccc(NCc2cc([N+](=O)[O-])ccc2O)cc1 | 4 (≈ 13.3 µM) | 4 to 8 (≈ 13.3 to 26.6 µM) | 12 | 11 | 4 (≈ 13.3 µM) | 16 (≈ 53.3 µM) | 4 (≈ 13.3 µM) | 4 (≈ 13.3 µM) | 4 (≈ 13.3 µM) | 4 (≈ 13.3 µM) | > 256 | 10.8 | 4 (≈ 13.3 µM) | > 256 | 38.9 | 8 (≈ 26.6 µM) | > 256 | 2 (≈ 6.66 µM) | 4 (≈ 13.3 µM) | 4 (≈ 13.3 µM) | MIC (Streptococcus pyogenes): 16 µg/mL (≈ 53.3 µM); MIC (Enterococcus faecium): > 256 µg/mL; MIC (Staphylococcus aureus [16]): 4 µg/mL (≈ 13.3 µM); MIC (Staphylococcus aureus [17]): 4 µg/mL (≈ 13.3 µM); MIC [18]: 32 µg/mL (≈ 107 µM); CC50 [19]: 37.2 µM; MIC (Staphylococcus aureus [20]): 4 µg/mL (≈ 13.3 µM); MIC [21]: 8 µg/mL (≈ 26.6 µM); MIC (Staphylococcus aureus [22]): 4 µg/mL (≈ 13.3 µM)
CC(C)(C)c1cccc(NCc2cc([N+](=O)[O-])ccc2O)c1 | 8 (≈ 26.6 µM) | 8 (≈ 26.6 µM) | 6 | 6 | 2 (≈ 6.66 µM) | 16 (≈ 53.3 µM) | 8 (≈ 26.6 µM) | 8 (≈ 26.6 µM) | 4 (≈ 13.3 µM) | 4 (≈ 13.3 µM) | > 256 | 39.5 | 16 (≈ 53.3 µM) | > 256 | 20.2 | 4 (≈ 13.3 µM) | > 256 | 2 (≈ 6.66 µM) | 8 (≈ 26.6 µM) | 8 (≈ 26.6 µM) | MIC (Streptococcus pyogenes): 16 µg/mL (≈ 53.3 µM); MIC (Enterococcus faecium): 32 µg/mL (≈ 107 µM); MIC (Staphylococcus aureus [16]): 8 µg/mL (≈ 26.6 µM); MIC (Staphylococcus aureus [17]): 4 µg/mL (≈ 13.3 µM); MIC [18]: 32 µg/mL (≈ 107 µM); CC50 [19]: 18.3 µM; MIC (Staphylococcus aureus [20]): 8 µg/mL (≈ 26.6 µM); MIC [21]: 1 µg/mL (≈ 3.33 µM); MIC (Staphylococcus aureus [22]): 4 µg/mL (≈ 13.3 µM)
O=[N+]([O-])c1ccc(O)c(CNc2ccccc2C(F)(F)F)c1 | 4 (≈ 12.8 µM) | 8 (≈ 25.6 µM) | 6 | 6 | 4 (≈ 12.8 µM) | 16 (≈ 51.2 µM) | 4 (≈ 12.8 µM) | 2 (≈ 6.41 µM) | 2 (≈ 6.41 µM) | 4 (≈ 12.8 µM) | > 256 | 61.5 | 2 (≈ 6.41 µM) | 128 (≈ 410 µM) | 18.3 | 2 (≈ 6.41 µM) | 256 (≈ 820 µM) | 2 (≈ 6.41 µM) | 4 (≈ 12.8 µM) | 4 (≈ 12.8 µM) | MIC (Streptococcus pyogenes): 16 µg/mL (≈ 51.2 µM); MIC (Enterococcus faecium): 8 µg/mL (≈ 25.6 µM); MIC (Staphylococcus aureus [16]): 4 µg/mL (≈ 12.8 µM); MIC (Staphylococcus aureus [17]): 2 µg/mL (≈ 6.41 µM); MIC [18]: 64 µg/mL (≈ 205 µM); CC50 [19]: 20 µM; MIC (Staphylococcus aureus [20]): 2 µg/mL (≈ 6.41 µM); MIC [21]: 4 µg/mL (≈ 12.8 µM); MIC (Staphylococcus aureus [22]): 2 µg/mL (≈ 6.41 µM)
